Measured values reported in ChEMBL document CHEMBL3813647, “Discovery of an Orally Active and Liver-Targeted Prodrug of 5-Fluoro-2'-Deoxyuridine for the Treatment of Hepatocellular Carcinoma” (J Med Chem, 2016).

Tests used:
[1] = Half life in rat plasma by HPLC analysis; format: ADME, cell-free
Summary of the method: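 Rat plasma, 37 °C. Compound added from a 2.5 mM stock, sampled at 0–24 h, quenched with MeOH. Analyzed by HPLC-UV at 267 nm (C8 column, MeOH:H2O 68:32). Triplicate samples.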

[2] = Cytotoxicity against human SMMC7721 cells assessed as reduction in cell viability after 72 hrs by MTT assay; format: functional, cell-based; conditions: SMMC-7721, 72 h
Summary of the method: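 Cells in RPMI-1640 with 10% FBS, seeded at 4 × 10³ per well and attached for 24 h. Compound (DMSO ≤0.5% final) added for 72 h at 37 °C, 5% CO2. Viability read by MTT. IC50 set against 0.5% DMSO-treated cells taken as 100% viable. Mean of two independent experiments, each run in triplicate.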

Liver [3] = assay: Drug metabolism in phenobarbital/beta-napthoflavone treated Sprague-Dawley rat liver S9 fraction assessed as prodrug activation at 50 uM preincubated for 5 mins followed by NADPH addition measured up to 60 mins by HPLC-MS/MS analysis; format: ADME, subcellular; conditions: s9, 1 h
Summary of the method: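 S9 prepared from livers of Sprague-Dawley rats dosed i.g. with phenobarbital/β-naphthoflavone for 3 days. Incubation: 100 mM KH2PO4 pH 7.4, 5 mg/mL S9, compound at 50 μM, 5 min preincubation at 37 °C, then 2 mM NADPH. Samples at 0–60 min, MeOH extraction, FdUMP (m/z 325→129) measured by HPLC-MS/MS. Triplicate.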

Mus musculus = assay: Toxicity in KM mouse implanted with mouse H22 cells assessed as body weight level at 60 mg/kg administered daily through oral gavage after 8 days (reference value: 22.1 +/- 0.8g); format: organism-based; conditions: in vivo, 192 h
H22 = assay: Antitumor activity against mouse H22 cells implanted in KM mouse assessed as tumor growth inhibition at 60 mg/kg administered daily through oral gavage after 8 days; format: functional; conditions: 192 h
Summary of the method: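 Syngeneic H22 hepatoma: 2 × 10⁶ cells injected s.c. in the axilla (0.9% saline) of female KM mice, n = 10 per group. From day 2, daily oral gavage for 8 days. Test agent given in 35% PEG400; sorafenib suspended in 0.5% CMC-Na. Tumor weight taken on day 8; inhibition rate calculated versus the vehicle group.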

Liver [4] = assay: Cmax in Sprague-Dawley rat liver assessed as 5-FU formation at 23.62 mg/kg administered through oral gavage measured up to 24 hrs by HPLC-MS/MS analysis; format: ADME, organism-based; parameters: dose 23.62 mg/kg, route oral; conditions: in vivo
Summary of the method: (§1)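 Male Sprague-Dawley rats (220 ± 20 g), single gavage of 0.096 mmol/kg. FDUR was dosed in H2O; the prodrugs were dosed in 20% hydroxypropyl-β-cyclodextrin. n = 3 per time point, sampled at 0.25–24 h. Plasma (EDTA-K2, cardiac puncture) and freeze-clamped liver were homogenized in 20 mM EDTA-K2/70% MeOH. Analytes measured by HPLC-MS/MS in ESI negative mode.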

Plasma [5] = assay: Cmax in Sprague-Dawley rat plasma assessed as FDUR formation at 23.62 mg/kg administered through oral gavage measured up to 24 hrs by HPLC-MS/MS analysis; format: ADME, organism-based; parameters: dose 23.62 mg/kg, route oral; conditions: in vivo; summary of the method: as §1
[6] = Ratio of FdUMP AUC (infinity) in Sprague-Dawley rat liver to FDUR AUC (infinity) in Sprague-Dawley rat plasma at 23.62 mg/kg administered through oral gavage; format: ADME, organism-based; conditions: in vivo
Plasma [7] = assay: Cmax in Sprague-Dawley rat plasma assessed as 5-FU formation at 23.62 mg/kg administered through oral gavage measured up to 24 hrs by HPLC-MS/MS analysis; format: ADME, organism-based; parameters: dose 23.62 mg/kg, route oral; conditions: in vivo; summary of the method: as §1
Liver [8] = assay: AUC (infinity) in Sprague-Dawley rat liver assessed as 5-FU formation at 23.62 mg/kg administered through oral gavage measured up to 24 hrs by HPLC-MS/MS analysis; format: ADME, organism-based; parameters: dose 23.62 mg/kg, time infinity, route oral; conditions: in vivo; summary of the method: as §1
Liver [9] = assay: AUC (infinity) in Sprague-Dawley rat liver assessed as FdUMP formation at 23.62 mg/kg administered through oral gavage measured up to 24 hrs by HPLC-MS/MS analysis; format: ADME, organism-based; parameters: dose 23.62 mg/kg, time infinity, route oral; conditions: in vivo; summary of the method: as §1
Liver [10] = assay: Cmax in Sprague-Dawley rat liver assessed as FdUMP formation at 23.62 mg/kg administered through oral gavage measured up to 24 hrs by HPLC-MS/MS analysis; format: ADME, organism-based; parameters: dose 23.62 mg/kg, route oral; conditions: in vivo; summary of the method: as §1
Plasma [11] = assay: AUC (infinity) in Sprague-Dawley rat plasma assessed as 5-FU formation at 23.62 mg/kg administered through oral gavage measured up to 24 hrs by HPLC-MS/MS analysis; format: ADME, organism-based; parameters: dose 23.62 mg/kg, route oral, time infinity; conditions: in vivo; summary of the method: as §1
Plasma [12] = assay: AUC (infinity) in Sprague-Dawley rat plasma assessed as FDUR formation at 23.62 mg/kg administered through oral gavage measured up to 24 hrs by HPLC-MS/MS analysis; format: ADME, organism-based; parameters: dose 23.62 mg/kg, time infinity, route oral; conditions: in vivo; summary of the method: as §1
Liver [13] = assay: Drug uptake in Sprague-Dawley rat liver S9 fraction treated with (S)-Isopropyl 2-(((R)-(((2R,3S,5R)-5-(5-fluoro-2,4-dioxo 3,4-dihydropyrimidin-1(2H)-yl)-3-hydroxytetrahydrofuran-2-yl)methoxy)((2-methylbenzyl)oxy)phosphoryl)amino)propanoate at 20 ug/mL preincubated for 5 mins followed by NADPH addition measured at 20 mins by HPLC-MS/MS analysis; format: ADME, subcellular; conditions: s9, 20 min
Summary of the method: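 Rat liver S9 (10 mg/mL) incubated with compound at 20 μg/mL. Parent, intermediate A and FdUMP followed over time by HPLC-MS/MS. Negative control run without NADPH.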

| Compound | half-life [1] | Drug metabolism (Liver [3]) | IC50 [2] | also measured |
| --- | --- | --- | --- | --- |
| O=c1[nH]c(=O)n([C@H]2C[C@H](O)[C@@H](COP(=O)(NCc3ccccc3)OCc3cccc(Br)c3)O2)cc1F (stereo partly drawn) | > 24 h | 32.8 nmol/min/mg | 225 µM |  |
| CNC(=O)c1cc(Oc2ccc(NC(=O)Nc3ccc(Cl)c(C(F)(F)F)c3)cc2)ccn1 [SORAFENIB] |  |  |  | Activity (Mus musculus): 26.4 g; inhibition in vivo at 60 mg/kg (H22): 50.8% |
| O=c1[nH]c(=O)n([C@H]2C[C@H](O)[C@@H](COP(=O)(NCc3ccccc3)OCc3ccc(Cl)cc3)O2)cc1F (stereo partly drawn) | > 24 h | 25.6 nmol/min/mg | 133 µM |  |
| O=c1[nH]c(=O)n([C@H]2C[C@H](O)[C@@H](COP(=O)(NCc3ccccc3)OCc3ccc(Br)cc3)O2)cc1F (stereo partly drawn) | > 24 h | 39.1 nmol/min/mg | 107 µM |  |
| O=c1[nH]c(=O)n([C@H]2C[C@H](O)[C@@H](CO)O2)cc1F [FLOXURIDINE] |  |  |  | Cmax (Liver [4]): 60 ng/g; Cmax (Plasma [5]): 180 ng/mL; Ratio AUC [6]: < 0.11; Cmax (Plasma [7]): 169 ng/mL; AUC (Liver [8]): 232 ng·h/g; AUC (Liver [9]): < 34 ng·h/g; Cmax (Liver [10]): 9 ng/g; AUC (Plasma [11]): 209 ng·h/mL; AUC (Plasma [12]): 308 ng·h/mL |
| O=c1[nH]c(=O)n([C@H]2C[C@H](O)[C@@H](COP(=O)(O)O)O2)cc1F [5-FLUORODEOXYURIDYLATE] |  |  |  | Drug uptake (Liver [13]): metabolite_detected |

Further lines, with some results ahead:

| half-life [1] | Drug metabolism (Liver [3]) | Compound | IC50 [2] | also measured |
| --- | --- | --- | --- | --- |
| > 24 h | 49.6 nmol/min/mg | O=c1[nH]c(=O)n([C@H]2C[C@H](O)[C@@H](COP(=O)(NCc3ccccc3)OCc3ccccc3Br)O2)cc1F (stereo partly drawn) | 151 µM |  |
| > 24 h | 49.4 nmol/min/mg | Cc1cccc(COP(=O)(NCc2ccccc2)OC[C@H]2O[C@@H](n3cc(F)c(=O)[nH]c3=O)C[C@@H]2O)c1 (stereo partly drawn) | 139 µM |  |
| > 24 h | 40 nmol/min/mg | O=c1[nH]c(=O)n([C@H]2C[C@H](O)[C@@H](COP(=O)(NCc3ccccc3)OCc3ccc([N+](=O)[O-])cc3)O2)cc1F (stereo partly drawn) | > 1000 µM |  |
| > 24 h | 14.9 nmol/min/mg | O=c1[nH]c(=O)n([C@H]2C[C@H](O)[C@@H](COP(=O)(NCc3ccccc3)OCc3cccc([N+](=O)[O-])c3)O2)cc1F (stereo partly drawn) |  |  |
| > 24 h | 44.7 nmol/min/mg | O=c1[nH]c(=O)n([C@H]2C[C@H](O)[C@@H](COP(=O)(NCc3ccccc3)OCc3ccccc3[N+](=O)[O-])O2)cc1F (stereo partly drawn) | > 500 µM |  |
| 3.4 h | 238.9 nmol/min/mg | COc1ccccc1COP(=O)(NCc1ccccc1)OC[C@H]1O[C@@H](n2cc(F)c(=O)[nH]c2=O)C[C@@H]1O (stereo partly drawn) | 6.8 µM |  |
